pIC50: −log10 of the molar value. Like-named read-outs stand apart in the source and are kept apart here.
Key:
human TMEM16A [1] = biological target: T1, human TMEM16A (Homo sapiens, UniProt Q5XXA6, DEL476-501); assay: TMEM16A functional assay; assay type: cell-based; details: for TMEM16A inhibition activity on initial testing: tested at 10 µM, fluorescence plate reader assay
T1 sequence (Q5XXA6 with tags, fused parts or gaps isoform Q5XXA6-5 DEL539-564): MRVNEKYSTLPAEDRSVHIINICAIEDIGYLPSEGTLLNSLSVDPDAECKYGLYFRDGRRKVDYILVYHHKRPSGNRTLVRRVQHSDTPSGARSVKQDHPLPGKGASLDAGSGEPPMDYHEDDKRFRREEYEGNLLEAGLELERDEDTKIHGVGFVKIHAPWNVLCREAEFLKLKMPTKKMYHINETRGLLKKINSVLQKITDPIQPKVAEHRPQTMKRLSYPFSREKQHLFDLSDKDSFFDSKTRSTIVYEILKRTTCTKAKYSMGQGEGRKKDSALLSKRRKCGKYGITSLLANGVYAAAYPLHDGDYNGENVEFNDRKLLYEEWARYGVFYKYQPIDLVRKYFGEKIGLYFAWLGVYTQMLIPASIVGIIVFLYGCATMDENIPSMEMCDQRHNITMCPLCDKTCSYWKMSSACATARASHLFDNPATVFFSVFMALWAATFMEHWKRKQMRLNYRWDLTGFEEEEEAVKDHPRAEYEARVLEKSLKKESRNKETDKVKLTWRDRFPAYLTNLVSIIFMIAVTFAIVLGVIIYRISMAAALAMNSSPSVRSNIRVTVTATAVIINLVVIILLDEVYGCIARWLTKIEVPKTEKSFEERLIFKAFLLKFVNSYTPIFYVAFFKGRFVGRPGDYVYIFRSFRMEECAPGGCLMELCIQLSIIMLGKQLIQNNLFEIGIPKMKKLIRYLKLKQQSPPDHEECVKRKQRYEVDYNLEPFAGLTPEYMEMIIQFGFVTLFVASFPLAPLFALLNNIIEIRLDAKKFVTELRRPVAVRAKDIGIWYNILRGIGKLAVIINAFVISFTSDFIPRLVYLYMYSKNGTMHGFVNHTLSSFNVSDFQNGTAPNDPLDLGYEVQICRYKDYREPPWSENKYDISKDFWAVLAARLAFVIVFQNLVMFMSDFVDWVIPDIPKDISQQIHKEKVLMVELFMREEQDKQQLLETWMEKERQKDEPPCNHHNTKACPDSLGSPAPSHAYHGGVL
Procedure, shortened: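 FRT cells stably co-expressing human TMEM16A (abc isoform) and YFP-H148Q/I152L/F46L, assayed 24 h after plating. Wells washed twice with PBS; test compound added in DMSO for 10 min. Fluorescence read every 400 ms: 2 s baseline, 140 mM iodide added at 2 s, then 70 mM iodide containing 300 µM ATP at 6.4 s. Initial iodide influx rate fitted by non-linear regression. Screen at 10 µM; IC50 from concentration-inhibition data.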

human TMEM16A [2] = biological target: T1, human TMEM16A; assay: Short-circuit current assay in FRT-TMEM16A cells; assay type: cell-based
Procedure, shortened: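 FRT cells stably expressing human TMEM16A, grown on Snapwell inserts and mounted in Ussing chambers. Basolateral membrane permeabilized with amphotericin B (250 µg/ml, 30 min). Chloride gradient: HCO3-buffered basolateral solution; apical 120 mM NaCl replaced by Na gluconate. 37 °C, 95% O2/5% CO2, 10-min stabilization. Test compound added apically 5 min before activation by 100 µM ATP. IC50 from short-circuit current concentration-dependence.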

human TMEM16A [3] = biological target: T1, human TMEM16A; details: read-out: IC50, short-circuit current assay of TMEM16A function; as reported previously; cited from earlier work

Row | SMILES | pIC50 (human TMEM16A [1]) | TMEM16A inhibition activity on initial testing (human TMEM16A [1]) | pIC50 (human TMEM16A [2]) | pIC50 (human TMEM16A [3])
1 | Cc1c(O)nc(SCC(=O)Nc2nc(-c3ccccc3)cs2)nc1C(F)(F)F [Compound 9ao, 2-(4-Hydroxy-5-methyl-6-trifluoromethyl-pyrimidin-2-ylsulfanyl)-N-(4-phenyl-thiazol-2-yl)-acetamide] | 5.21 | measurable activity | – | –
2 | CCc1c(C)nc(SCC(=O)Nc2nc(-c3cccs3)cs2)nc1O [Compound 9bo, 2-(5-Ethyl-4-hydroxy-6-methyl-pyrimidin-2-ylsulfanyl)-N-(4-thiophen-2-yl-thiazol-2-yl)-acetamide] | 5.46 | measurable activity | ~6.00 | –
3 | Cc1nc(SCC(=O)Nc2nc(-c3cccs3)cs2)nc(O)c1C [Compound 9bs, 2-(4-Hydroxy-5,6-dimethyl-pyrimidin-2-ylsulfanyl)-N-(4-thiophen-2-yl-thiazol-2-yl)-acetamide] | 5.54 | measurable activity | ~5.52 | –
4 | CCc1c(C)nc(SCC(=O)Nc2nc(-c3ccc(OC)cc3)cs2)[nH]c1=O [Compound T16Ainh-A01] | – | – | – | ~6.00

Source: PMC4958041 (Journal of enzyme inhibition and medicinal chemistry, 2016)
